Active and inactive are the calls of the source.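 The calls were made as follows, unless noted: active = GFP response above 150% of the DMSO level; inconclusive = fewer than 70 events counted for a yeast strain; inactive = the rest.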

The nature of assay [1]: RPL19A-GFP modulators, yeast TOR pathway, confirmation, cell-based, S. cerevisiae, flow cytometry, cherry picks, mother/daughter gates (AID 2270;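 active = GFP response below 50% of the DMSO control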). The settings on record: S. cerevisiae RPL19A-GFP strain, 3 h, at 10 µM, stronger effect = lower value, 100 = same GFP as DMSO wells. For orientation: In flow cytometry, cells or beads pass a laser one at a time.
A short description of assay [2]: LAP4-GFP expression modulators in yeast, confirmation, cell-based, cherry picks, flow cytometry, mother/daughter gates (AID 2271;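 active = GFP response above 150% of the DMSO control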;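 also: ratio of sample to DMSO plate mean so 100% equals DMSO level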). The settings on record: S. cerevisiae LAP4-GFP strain, 3 h, at 10 µM, stronger effect = higher value, 100 means same as DMSO control. The gist of the method:
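Material – Alexa Fluor 633-labelled Saccharomyces cerevisiae GFP-fusion strain, single-plex · Incubation – compound exposure 3 h at 30 °C, end-over-end rotation · Measured by – GFP by flow cytometry · Measure – median GFP fluorescence as percent of plate-mean DMSO wells · Control set – positive rapamycin (400 ng/mL), negative DMSO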

Assay [3] is described as follows: modulators of MEP2-GFP levels in yeast, confirmation, S. cerevisiae, flow cytometry GFP, cherry picks (AID 2272;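 active = GFP response above 150% of the DMSO control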;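 also: ratio of well signal to plate DMSO mean so 100% equals DMSO level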). The settings on record: S. cerevisiae MEP2-GFP strain, 3 h, at 10 µM, stronger effect = higher value.
Assay [4] in a line: AGP1-GFP expression modulators, hit retest, confirmation, cell-based, flow cytometry, S. cerevisiae, cherry picks (AID 2273).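 Also: median GFP channel fluorescence over the whole cell population gate.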 The settings on record: S. cerevisiae AGP1-GFP strain, 3 h, at 10 µM.
Assay [5] is described as follows: modulators of CIT2-GFP expression in yeast, confirmation, S. cerevisiae, GFP fusion, cherry picks, mother/daughter gates (AID 2274). The settings on record: S. cerevisiae CIT2-GFP strain, flow cytometry, 3 h, at 10 µM, stronger effect = higher value.
Where [6] appears, read: measured here: daughter cell gate.
Where [7] appears, read: measured here: mother cell gate.
[8] abbreviates: measured here: daughter cell gate response.
Where [9] appears, read: measured here: mother cell gate response.

Consider `COCCn1c(=N)c(C(=O)NCc2ccco2)cc2c(=O)n3ccccc3nc21`, for which the GFP response vs DMSO was 100% (inactive) in assay [1], 95.3% in assay [1] (setting [6]), 93.5% in assay [1] (setting [7]) and 95.2% (inactive) in assay [3]. Also, the GFP response relative to DMSO is 96.5% (inactive) in assay [2], 96% in assay [2] (setting [8]) and 86.3% in assay [2] (setting [9]). The GFP response, % of DMSO in assay [4] was 102% (inactive); in assay [5], 100% (inactive); in assay [5] (setting [6]), 97.6%; in assay [5] (setting [7]) it was 97.1%.

Consider `Cc1noc2ncnc(Sc3c(Cl)cccc3Cl)c12`, for which the GFP response vs DMSO in assay [1] is 101% (inactive); in assay [1] (setting [6]), 102%; in assay [1] (setting [7]) it was 99.8%; in assay [3] it was 100% (inactive). Moreover, the GFP response relative to DMSO in assay [2] is 94.1% (inactive); in assay [2] (setting [8]), 94.4%; in assay [2] (setting [9]), 94%. The GFP response, % of DMSO in assay [4] is 88.6% (inactive); in assay [5], 105% (inactive); in assay [5] (setting [6]) it was 105%; in assay [5] (setting [7]) it was 104%.

Consider `Cc1ccc(C2CC(c3cccs3)=NN2S(=O)(=O)c2ccc(C)cc2)cc1` (stereo not given), for which the GFP response vs DMSO was 101% (inactive) in assay [1], 100% in assay [1] (setting [6]), 102% in assay [1] (setting [7]) and 109% (inactive) in assay [3]. Besides, the results for the GFP response relative to DMSO in assay [2], in assay [2] (setting [8]) and in assay [2] (setting [9]) were 98.2% (inactive), 97.5% and 97.3%, respectively. Moreover, the GFP response, % of DMSO in assay [4] is 99% (inactive); in assay [5], 98.8% (inactive); in assay [5] (setting [6]), 97.4%; in assay [5] (setting [7]), 98.1%.

In the case of `O=S(=O)(Nc1ccc(Br)cc1)c1cccc2nonc12`, the GFP response vs DMSO was 97.4% (inactive) in assay [1], 97.5% in assay [1] (setting [6]), 98.3% in assay [1] (setting [7]) and 99.5% (inactive) in assay [3]. Besides, the figures for the GFP response relative to DMSO in assay [2], in assay [2] (setting [8]) and in assay [2] (setting [9]) were 96.5% (inactive), 95% and 95.6%, respectively. Further, the GFP response, % of DMSO in assay [4] is 93.8% (inactive); in assay [5], 97.8% (inactive); in assay [5] (setting [6]), 98.3%; in assay [5] (setting [7]), 95.6%.

Turning to `Cc1cccc(NC(=O)CC2SC(=O)N(c3ccccc3)C2=O)c1` (stereo not given), the GFP response vs DMSO was 96.6% (inactive) in assay [1], 99.4% in assay [1] (setting [6]), 93% in assay [1] (setting [7]) and 109% (inactive) in assay [3]. Further, the results for the GFP response relative to DMSO in assay [2], in assay [2] (setting [8]) and in assay [2] (setting [9]) were 126% (inactive), 128% and 126%, respectively. For the same molecule, the GFP response, % of DMSO is 93.9% (inactive) in assay [4], 104% (inactive) in assay [5], 106% in assay [5] (setting [6]) and 97.3% in assay [5] (setting [7]).

For `Cc1ccc(N2C(=O)C3C4C=CC(CNC(=S)N5CCN(c6ccccc6)CC5)(O4)C3C2=O)cc1` (stereo not given), the GFP response vs DMSO in assay [1] was 102% (inactive); in assay [1] (setting [6]), 101%; in assay [1] (setting [7]) it was 101%; in assay [3], 100% (inactive). Besides, the figures for the GFP response relative to DMSO in assay [2], in assay [2] (setting [8]) and in assay [2] (setting [9]) were 89% (inactive), 94.1% and 92.1%, respectively. Further, the GFP response, % of DMSO in assay [4] was 96.5% (inactive); in assay [5], 110% (inactive); in assay [5] (setting [6]), 105%; in assay [5] (setting [7]) it was 113%.

With `Cc1c(Br)c(O)c(Br)c2sc(=O)oc12`, the GFP response vs DMSO in assay [1] was 96.2% (inactive); in assay [1] (setting [6]), 101%; in assay [1] (setting [7]), 94.2%; in assay [3], 105% (inactive). For the same molecule, the GFP response relative to DMSO was 125% (inactive) in assay [2], 123% in assay [2] (setting [8]) and 129% in assay [2] (setting [9]). Further, the GFP response, % of DMSO in assay [4] is 101% (inactive); in assay [5], 97.3% (inactive); in assay [5] (setting [6]), 101%; in assay [5] (setting [7]), 94.4%.

On to `O=C(N/N=C/c1ccc(F)cc1)c1ccc(Br)cc1`, for which the GFP response vs DMSO in assay [1] is 99.6% (inactive); in assay [1] (setting [6]), 98.6%; in assay [1] (setting [7]) it was 98%; in assay [3], 96.8% (inactive). Further, the GFP response relative to DMSO in assay [2] was 111% (inactive); in assay [2] (setting [8]), 109%; in assay [2] (setting [9]), 109%. The GFP response, % of DMSO is 99.6% (inactive) in assay [4], 102% (inactive) in assay [5], 101% in assay [5] (setting [6]) and 87% in assay [5] (setting [7]).

With `Cc1nn(Cc2ccc([N+](=O)[O-])cc2)c(=O)n1-c1cccc(Cl)c1`, the GFP response vs DMSO in assay [1] is 96% (inactive); in assay [1] (setting [6]), 96.6%; in assay [1] (setting [7]), 96.6%; in assay [3], 98.3% (inactive). Besides, the values for the GFP response relative to DMSO in assay [2], in assay [2] (setting [8]) and in assay [2] (setting [9]) were 96.7% (inactive), 97.6% and 96.1%, respectively. Moreover, the GFP response, % of DMSO is 95.4% (inactive) in assay [4], 99.7% (inactive) in assay [5], 101% in assay [5] (setting [6]) and 99.7% in assay [5] (setting [7]).

On to `O=C(OCC(=O)N1CCN(C(=O)c2ccco2)CC1)c1cc(-c2ccc(Cl)c(Cl)c2Cl)nc2ccccc12`, for which the GFP response vs DMSO in assay [1] is 90.1% (inactive); in assay [1] (setting [6]), 89.1%; in assay [1] (setting [7]) it was 89%; in assay [3], 117% (inactive). In addition, the values for the GFP response relative to DMSO in assay [2], in assay [2] (setting [8]) and in assay [2] (setting [9]) were 97.9% (inactive), 99.2% and 104%, respectively. Moreover, the GFP response, % of DMSO in assay [4] was 116% (inactive); in assay [5] it was 115% (inactive); in assay [5] (setting [6]), 105%; in assay [5] (setting [7]), 107%.

Regarding `COc1cc(/C=C2\N=C(c3ccccc3)OC2=O)ccc1OC(C)=O`, the GFP response vs DMSO in assay [1] is 94.9% (inactive); in assay [1] (setting [6]), 93.5%; in assay [1] (setting [7]), 96.3%; in assay [3] it was 112% (inactive). Besides, the values for the GFP response relative to DMSO in assay [2], in assay [2] (setting [8]) and in assay [2] (setting [9]) were 101% (inactive), 98.2% and 102%, respectively. The GFP response, % of DMSO in assay [4] was 107% (inactive); in assay [5] it was 113% (inactive); in assay [5] (setting [6]), 111%; in assay [5] (setting [7]), 113%.

As to `CCN(c1ccccc1)S(=O)(=O)c1ccc(C(=O)Nc2nnc(COC)o2)cc1`, the GFP response vs DMSO is 101% (inactive) in assay [1], 99.5% in assay [1] (setting [6]), 102% in assay [1] (setting [7]) and 100% (inactive) in assay [3]. The GFP response relative to DMSO in assay [2] is 96.2% (inactive); in assay [2] (setting [8]), 97.2%; in assay [2] (setting [9]), 98.3%. In addition, the GFP response, % of DMSO is 99.2% (inactive) in assay [4], 96.5% (inactive) in assay [5], 94.8% in assay [5] (setting [6]) and 98.7% in assay [5] (setting [7]).

For the molecule `CCc1c2ccccc2nn1-c1ccccc1C(=O)C(C)=O`, the GFP response vs DMSO in assay [1] is 95.8% (inactive); in assay [1] (setting [6]) it was 97.3%; in assay [1] (setting [7]), 94%; in assay [3], 103% (inactive). The GFP response relative to DMSO in assay [2] is 102% (inactive); in assay [2] (setting [8]), 101%; in assay [2] (setting [9]) it was 102%. For the same molecule, the GFP response, % of DMSO in assay [4] is 100% (inactive); in assay [5] it was 98.6% (inactive); in assay [5] (setting [6]), 99.3%; in assay [5] (setting [7]) it was 98.2%.

For `COC(=O)c1ccc(C(=O)NC(=S)Nc2ccc3nc(SC)sc3c2)cc1`, the GFP response vs DMSO was 97.8% (inactive) in assay [1], 97.6% in assay [1] (setting [6]), 98.3% in assay [1] (setting [7]) and 101% (inactive) in assay [3]. Also, the GFP response relative to DMSO in assay [2] is 90% (inactive); in assay [2] (setting [8]), 90.4%; in assay [2] (setting [9]) it was 91%. Moreover, the GFP response, % of DMSO in assay [4] is 102% (inactive); in assay [5], 103% (inactive); in assay [5] (setting [6]), 93.7%; in assay [5] (setting [7]), 105%.

For `Cc1ccc(/C=C2/SC(=S)N(C3CCCCC3)C2=O)o1`, the GFP response vs DMSO in assay [1] is 100% (inactive); in assay [1] (setting [6]), 100%; in assay [1] (setting [7]), 98.6%; in assay [3], 126% (inactive). The figures for the GFP response relative to DMSO in assay [2], in assay [2] (setting [8]) and in assay [2] (setting [9]) were 157% (active), 145% and 161%, respectively. Moreover, the GFP response, % of DMSO in assay [4] is 106% (inactive); in assay [5], 98.8% (inactive); in assay [5] (setting [6]), 101%; in assay [5] (setting [7]) it was 89.5%.

Values taken from PubChem BioAssay.
